According to ChEMBL document CHEMBL1134554, “Design, synthesis, and structure-activity relationships of macrocyclic hydroxamic acids that inhibit tumor necrosis factor alpha release in vitro and in vivo” (J Med Chem, 2001):

Experiments:
[1] = molecular target: Matrix metalloproteinase-14 (Homo sapiens, UniProt P50281); experiment: Inhibition of matrix metalloprotease-14
[2] = molecular target: Matrix metalloproteinase-16 (Homo sapiens, UniProt P51512); experiment: Inhibition of matrix metalloprotease-16
[3] = Maximal plasma concentration in Beagle dogs after 0.74 mg/kg intravenous dose.; type: ADME, organism-based, Canis lupus familiaris; design: dose 0.74 mg/kg, route intravenous; settings: dog, in vivo
Method in brief: (§1)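 Male beagle dogs (~10 kg), two per compound, dosed iv in 10% ethanol solution. Blood sampled before dosing and at 1, 2, 4, 6, 8, 12 and 24 h after. Plasma levels measured by LC/MS/MS after solid-phase extraction (detection limit 10 nM). Parameters reported as mean.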

[4] = Pharmacokinetic data in Beagle dogs at 0.863 mg/kg oral dose.; type: ADME, organism-based, Canis lupus familiaris; design: dose 0.863 mg/kg, route oral; settings: dog, in vivo
Method in brief: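 Two male beagle dogs (~10 kg) given 0.863 mg/kg orally as a 0.5% methocell suspension. Blood sampled before dosing and at 1, 2, 4, 6, 8, 12 and 24 h after. Plasma levels measured by LC/MS/MS after solid-phase extraction (detection limit 10 nM). Parameters reported as mean.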

[5] = molecular target: T1, Interstitial collagenase (Homo sapiens, UniProt P03956); experiment: In vitro inhibition of human MMP-1.
T1 sequence (P03956 whole entry): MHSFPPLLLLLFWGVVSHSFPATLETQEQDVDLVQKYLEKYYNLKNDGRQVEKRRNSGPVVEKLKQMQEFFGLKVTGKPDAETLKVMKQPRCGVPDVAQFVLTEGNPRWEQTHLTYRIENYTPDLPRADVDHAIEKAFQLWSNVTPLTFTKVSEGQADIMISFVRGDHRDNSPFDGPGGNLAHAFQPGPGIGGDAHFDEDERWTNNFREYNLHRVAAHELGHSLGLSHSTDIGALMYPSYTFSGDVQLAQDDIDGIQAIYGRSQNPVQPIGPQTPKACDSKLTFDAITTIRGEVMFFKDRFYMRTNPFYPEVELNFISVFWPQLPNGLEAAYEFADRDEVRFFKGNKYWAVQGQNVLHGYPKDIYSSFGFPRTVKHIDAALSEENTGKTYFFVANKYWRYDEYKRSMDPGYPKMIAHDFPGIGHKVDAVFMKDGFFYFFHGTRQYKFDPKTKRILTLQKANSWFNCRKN

[6] = Pharmacokinetic data in Beagle dogs at 0.74 mg/kg i.v. dose and 0.863 mg/kg p.o. dose; type: ADME, organism-based, Canis lupus familiaris; settings: dog, in vivo, po
Method in brief: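 Male beagle dogs: iv 0.74 mg/kg in 10% ethanol (n=2), oral 0.863 mg/kg in 0.5% methocell suspension (n=2). Blood sampled to 24 h post-dose. Plasma analysed by LC/MS/MS after solid-phase extraction (detection limit 10 nM). Mean parameters given.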

[7] = molecular target: Neutrophil collagenase (Homo sapiens, UniProt P22894); experiment: Inhibition of matrix metalloprotease-8
Chain of Neutrophil collagenase (P22894 whole entry): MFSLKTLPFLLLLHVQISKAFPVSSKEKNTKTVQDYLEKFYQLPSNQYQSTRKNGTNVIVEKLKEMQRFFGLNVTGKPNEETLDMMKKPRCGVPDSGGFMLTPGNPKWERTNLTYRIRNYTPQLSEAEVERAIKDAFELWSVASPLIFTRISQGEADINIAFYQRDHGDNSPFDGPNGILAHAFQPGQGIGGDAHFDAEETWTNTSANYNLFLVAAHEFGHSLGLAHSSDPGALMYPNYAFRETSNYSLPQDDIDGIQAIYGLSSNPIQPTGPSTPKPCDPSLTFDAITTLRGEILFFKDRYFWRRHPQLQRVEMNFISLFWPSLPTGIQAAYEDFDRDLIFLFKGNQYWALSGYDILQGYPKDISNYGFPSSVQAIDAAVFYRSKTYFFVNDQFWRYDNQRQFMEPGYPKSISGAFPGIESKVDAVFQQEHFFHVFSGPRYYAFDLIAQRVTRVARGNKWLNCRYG

[8] = Pharmacokinetic data in Beagle dogs at 0.74 mg/kg intravenous dose.; type: ADME, organism-based, Canis lupus familiaris; design: dose 0.74 mg/kg, route intravenous; settings: dog, in vivo; method in brief: as §1
[9] = molecular target: 72 kDa type IV collagenase (Homo sapiens, UniProt P08253)
Chain of 72 kDa type IV collagenase (P08253 whole entry): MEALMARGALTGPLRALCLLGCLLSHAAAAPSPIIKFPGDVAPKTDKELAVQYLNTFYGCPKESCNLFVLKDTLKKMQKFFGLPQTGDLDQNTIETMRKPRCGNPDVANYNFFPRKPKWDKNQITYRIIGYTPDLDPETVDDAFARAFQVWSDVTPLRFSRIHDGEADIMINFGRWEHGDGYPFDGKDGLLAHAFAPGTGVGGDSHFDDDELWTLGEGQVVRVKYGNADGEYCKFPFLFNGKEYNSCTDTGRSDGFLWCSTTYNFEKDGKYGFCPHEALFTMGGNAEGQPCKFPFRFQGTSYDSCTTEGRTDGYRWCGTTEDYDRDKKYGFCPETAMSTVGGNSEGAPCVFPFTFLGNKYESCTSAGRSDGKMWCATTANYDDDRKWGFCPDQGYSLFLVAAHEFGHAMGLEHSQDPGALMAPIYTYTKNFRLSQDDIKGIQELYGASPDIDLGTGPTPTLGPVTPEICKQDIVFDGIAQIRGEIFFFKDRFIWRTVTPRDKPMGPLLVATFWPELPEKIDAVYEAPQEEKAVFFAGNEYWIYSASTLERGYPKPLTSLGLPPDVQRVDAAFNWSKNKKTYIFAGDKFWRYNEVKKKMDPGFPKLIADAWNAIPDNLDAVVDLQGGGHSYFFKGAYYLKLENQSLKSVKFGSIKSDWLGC

[10] = molecular target: T2, Matrilysin (Homo sapiens, UniProt P09237); experiment: Inhibition of matrix metalloprotease-7
T2 sequence (P09237 whole entry): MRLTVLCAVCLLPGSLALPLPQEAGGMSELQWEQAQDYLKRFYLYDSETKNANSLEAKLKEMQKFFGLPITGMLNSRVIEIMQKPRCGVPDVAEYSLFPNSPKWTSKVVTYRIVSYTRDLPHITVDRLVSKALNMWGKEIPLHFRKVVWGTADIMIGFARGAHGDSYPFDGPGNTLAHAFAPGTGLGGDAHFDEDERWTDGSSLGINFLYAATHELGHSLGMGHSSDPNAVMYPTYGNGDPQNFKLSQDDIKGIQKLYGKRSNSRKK

[11] = molecular target: Stromelysin-1 (Homo sapiens, UniProt P08254); experiment: Inhibition of human MMP-3.
Chain of Stromelysin-1 (P08254 whole entry, the tested form may be a part): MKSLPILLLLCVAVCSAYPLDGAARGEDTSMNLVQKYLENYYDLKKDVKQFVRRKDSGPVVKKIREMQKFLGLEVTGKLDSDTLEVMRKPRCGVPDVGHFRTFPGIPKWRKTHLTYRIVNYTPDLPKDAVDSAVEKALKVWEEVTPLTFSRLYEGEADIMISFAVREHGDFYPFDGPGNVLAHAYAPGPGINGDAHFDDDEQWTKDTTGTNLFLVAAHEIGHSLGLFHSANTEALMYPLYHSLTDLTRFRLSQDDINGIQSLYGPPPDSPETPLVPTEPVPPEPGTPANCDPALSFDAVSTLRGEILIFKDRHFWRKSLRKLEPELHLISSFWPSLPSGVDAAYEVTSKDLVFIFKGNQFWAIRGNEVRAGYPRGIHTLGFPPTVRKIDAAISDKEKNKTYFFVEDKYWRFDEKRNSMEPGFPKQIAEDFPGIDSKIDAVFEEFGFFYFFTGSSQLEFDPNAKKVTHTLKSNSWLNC

[12] = molecular target: Disintegrin and metalloproteinase domain-containing protein 17 (Homo sapiens, UniProt P78536)
Chain of Disintegrin and metalloproteinase domain-containing protein 17 (Homo sapiens, UniProt P78536) (P78536 whole entry, the tested form may be a part): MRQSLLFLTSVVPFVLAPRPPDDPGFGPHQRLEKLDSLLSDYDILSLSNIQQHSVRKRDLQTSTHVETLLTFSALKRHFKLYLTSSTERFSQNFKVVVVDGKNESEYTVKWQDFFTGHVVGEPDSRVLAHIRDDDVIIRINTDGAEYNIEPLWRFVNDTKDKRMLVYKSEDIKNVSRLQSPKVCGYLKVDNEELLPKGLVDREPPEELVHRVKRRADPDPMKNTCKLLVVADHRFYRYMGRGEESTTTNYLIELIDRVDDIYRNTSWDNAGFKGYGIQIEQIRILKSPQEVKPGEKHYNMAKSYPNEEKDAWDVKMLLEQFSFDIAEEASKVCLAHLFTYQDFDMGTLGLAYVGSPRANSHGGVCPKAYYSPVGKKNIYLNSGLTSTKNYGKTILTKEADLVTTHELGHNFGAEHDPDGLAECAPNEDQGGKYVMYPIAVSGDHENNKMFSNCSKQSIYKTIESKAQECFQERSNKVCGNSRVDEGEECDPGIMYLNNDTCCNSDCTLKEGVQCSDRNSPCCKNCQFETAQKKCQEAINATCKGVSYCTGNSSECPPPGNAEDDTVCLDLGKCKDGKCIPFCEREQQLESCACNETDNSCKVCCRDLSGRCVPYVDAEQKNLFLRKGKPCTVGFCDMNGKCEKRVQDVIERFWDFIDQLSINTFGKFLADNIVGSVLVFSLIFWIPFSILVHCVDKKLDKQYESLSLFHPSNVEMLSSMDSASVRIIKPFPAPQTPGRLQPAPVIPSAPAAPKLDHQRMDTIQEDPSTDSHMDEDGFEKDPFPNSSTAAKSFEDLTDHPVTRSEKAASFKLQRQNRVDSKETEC

[13] = molecular target: Matrix metalloproteinase-9 (Homo sapiens, UniProt P14780); experiment: In vitro inhibition of human MMP-9.
Chain of Matrix metalloproteinase-9 (P14780 whole entry, the tested form may be a part): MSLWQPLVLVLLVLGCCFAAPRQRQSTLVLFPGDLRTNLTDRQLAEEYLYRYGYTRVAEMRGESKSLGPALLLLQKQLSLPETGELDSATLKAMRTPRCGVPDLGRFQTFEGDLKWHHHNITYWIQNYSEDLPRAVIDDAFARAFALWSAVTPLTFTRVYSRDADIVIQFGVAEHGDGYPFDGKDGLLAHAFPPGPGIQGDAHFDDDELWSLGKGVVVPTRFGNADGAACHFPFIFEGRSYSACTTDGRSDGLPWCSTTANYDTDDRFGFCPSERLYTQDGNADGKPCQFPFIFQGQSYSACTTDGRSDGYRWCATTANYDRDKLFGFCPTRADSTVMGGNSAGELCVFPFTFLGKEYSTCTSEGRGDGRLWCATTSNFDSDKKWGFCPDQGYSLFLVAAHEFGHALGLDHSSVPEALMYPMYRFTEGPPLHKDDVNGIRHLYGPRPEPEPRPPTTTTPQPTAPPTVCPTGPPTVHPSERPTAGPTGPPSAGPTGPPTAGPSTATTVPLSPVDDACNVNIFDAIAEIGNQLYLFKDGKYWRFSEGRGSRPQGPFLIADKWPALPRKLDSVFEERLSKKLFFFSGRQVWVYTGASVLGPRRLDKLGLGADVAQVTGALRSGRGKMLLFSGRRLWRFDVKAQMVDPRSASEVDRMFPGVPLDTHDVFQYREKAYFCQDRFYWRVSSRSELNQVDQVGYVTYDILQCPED

[14] = molecular target: Disintegrin and metalloproteinase domain-containing protein 17 (Sus scrofa, UniProt O77636)
Chain of Disintegrin and metalloproteinase domain-containing protein 17 (Sus scrofa, UniProt O77636) (O77636 whole entry, the tested form may be a part): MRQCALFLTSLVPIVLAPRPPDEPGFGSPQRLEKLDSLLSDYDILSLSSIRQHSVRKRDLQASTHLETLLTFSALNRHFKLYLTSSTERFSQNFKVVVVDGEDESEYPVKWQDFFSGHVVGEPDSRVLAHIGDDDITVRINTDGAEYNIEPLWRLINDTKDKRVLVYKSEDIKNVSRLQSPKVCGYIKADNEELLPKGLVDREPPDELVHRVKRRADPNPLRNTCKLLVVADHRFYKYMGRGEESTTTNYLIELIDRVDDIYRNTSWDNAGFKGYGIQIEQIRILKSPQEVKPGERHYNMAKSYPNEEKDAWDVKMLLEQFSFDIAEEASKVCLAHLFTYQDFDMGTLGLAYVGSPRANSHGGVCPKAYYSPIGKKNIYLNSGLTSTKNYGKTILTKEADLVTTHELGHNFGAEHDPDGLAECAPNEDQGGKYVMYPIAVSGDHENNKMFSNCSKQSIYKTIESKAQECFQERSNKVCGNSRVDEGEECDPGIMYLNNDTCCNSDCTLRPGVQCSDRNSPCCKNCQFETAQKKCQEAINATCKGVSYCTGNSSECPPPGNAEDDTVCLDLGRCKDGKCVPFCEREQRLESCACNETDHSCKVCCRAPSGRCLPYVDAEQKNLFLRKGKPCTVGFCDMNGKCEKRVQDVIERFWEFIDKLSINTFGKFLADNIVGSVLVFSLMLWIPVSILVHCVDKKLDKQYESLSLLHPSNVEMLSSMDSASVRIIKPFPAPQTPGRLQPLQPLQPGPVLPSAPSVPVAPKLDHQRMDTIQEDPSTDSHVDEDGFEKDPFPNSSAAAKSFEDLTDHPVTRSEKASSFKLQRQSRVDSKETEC

[15] = molecular target: Matrix metalloproteinase-15 (Homo sapiens, UniProt P51511); experiment: Inhibition of matrix metalloprotease-15
Chain of Matrix metalloproteinase-15 (P51511 whole entry): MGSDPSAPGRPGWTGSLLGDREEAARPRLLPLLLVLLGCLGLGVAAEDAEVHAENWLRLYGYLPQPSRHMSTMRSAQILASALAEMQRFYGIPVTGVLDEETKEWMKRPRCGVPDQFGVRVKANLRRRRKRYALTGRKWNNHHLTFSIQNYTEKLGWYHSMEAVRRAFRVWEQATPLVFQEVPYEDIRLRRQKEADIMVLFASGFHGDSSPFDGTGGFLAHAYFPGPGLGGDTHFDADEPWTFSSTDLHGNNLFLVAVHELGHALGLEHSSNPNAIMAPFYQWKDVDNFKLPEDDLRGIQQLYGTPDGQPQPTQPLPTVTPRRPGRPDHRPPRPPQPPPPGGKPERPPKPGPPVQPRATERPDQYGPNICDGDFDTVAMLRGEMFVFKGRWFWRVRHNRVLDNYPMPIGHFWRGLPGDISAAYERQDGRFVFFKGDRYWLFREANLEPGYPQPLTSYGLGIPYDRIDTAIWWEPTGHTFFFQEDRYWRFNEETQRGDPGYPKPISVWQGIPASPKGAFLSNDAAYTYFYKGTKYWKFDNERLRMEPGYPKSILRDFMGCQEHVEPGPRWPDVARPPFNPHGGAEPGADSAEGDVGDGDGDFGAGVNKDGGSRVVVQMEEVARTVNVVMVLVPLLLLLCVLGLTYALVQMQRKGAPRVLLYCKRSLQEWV

[16] = molecular target: Collagenase 3 (Homo sapiens, UniProt P45452)

For `CNC(=O)CNC(=O)[C@@H]1Cc2ccc(cc2)OCCC[C@H](C(=O)NO)[C@@H](CC(C)C)C(=O)N1`, the Ki [1] was 94 nM, the Ki [2] was 35 nM and the Cmax [3] was 121 ng/mL. The AUC [4] was 342 ng·h/mL, the half-life [4] was 1.29 h and the Ki [5] was 3 nM. It also gave a bioavailability [6] of 11%, a Ki [7] of 0.5 nM and an AUC [8] of 2613 ng·h/mL. For the same compound, the T1/2 [8] was 0.81 h, the T max [8] was 0.88 h and the clearance [8] was 7 mL/min/kg. The Vd ([8]; read-out: Vss) was 0.7 L/kg, the Ki [9] was 1.1 nM and the Ki [10] was 0.8 nM. It also gave a Ki [11] of 14 nM, an IC50 [12] of 220 nM and a Ki [13] of 0.9 nM. The Ki [14] was 12 nM, the Ki [15] was 20 nM and the Ki [16] was 0.45 nM.
